Assay outcomes deposited in PubChem BioAssay by several laboratories.
The list is not random: actives were taken first. Their share in the collection is about 3.1%.
Yeast life ext – extends the lifespan of yeast; S. cerevisiae growth with nicotinamide, OD615; deaD strain in restrictive glucose medium; inhibition of the nicotinamide effect, % at 10 µM; actives 0.68% (n = 130,000);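 active means inhibition above a set limit, placed 3 SD over the median of all compounds, cut at about 26% in these data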;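 further: 0% = nicotinamide-treated wells and 100% = cells grown without nicotinamide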
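Assay system: engineered S. cerevisiae DeaD replicative-lifespan strain, galactose-grown log-phase cells; Buffer or medium: CSMM-D glucose medium, restrictive; Probe or stimulus: nicotinamide 1.5 mM; Compound: single dose 10 µM compound, 0.25% DMSO; Schedule: 4 h preincubation then 48 h treatment at 30 °C; Technique: OD615 measurement.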
RAM network inh – yeast RAM network inhibition; S. cerevisiae dse1pr::URA3 reporter, 5-FOA growth OD615, 2 d; analog-sensitive cbk1-as2 kinase mutant strain; inhibition, % at 50 µM; actives 1.8% (n = 190,000); AID 868;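 active means inhibition above a set limit, 3 SD over mean compound inhibition, cut at about 8.4% in these data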;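 further: 0% = DMSO-only wells with no growth and 100% = 10 µM 1-NA-PP1 full growth; inhibition rescues growth on 5-FOA so higher OD means more RAM inhibition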
Insulin prom up – MIN6 insulin promoter up-regulation; MIN6 insulin promoter-GFP reporter, high-content imaging; hits give high values; z-score at 5 µM; actives 0.3% (n = 190,000);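 active means z-score above 3 at 5 µM with at least 500 cells counted in the well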
Yeast growth inh – chemicals that inhibit yeast BB579 growth in restrictive medium (lifespan-shortening candidates). S. cerevisiae BB579 growth, OD615, 48 h. inhibition, % at 10 µM. actives 0.51% (n = 140,000);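 active means inhibition above a set limit, 3 SD over the mean compound inhibition, cut at about 44% in these data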
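Detection: OD615 turbidity measurement; Material: Saccharomyces cerevisiae DeaD strain BB579, replicative lifespan model yeast; Timing: 48 h exposure, 30 °C; Doses: single 10 µM dose; Medium: CSMM-D restrictive synthetic medium containing dextrose (glucose); Controls: amphotericin B at 10 µg/mL as positive control.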
INS promoter inh – TRM-6 insulin promoter activity inhibition | actives 0.9% (n = 130,000) | AID 1273 | inhibition, % at 2 µM | TRM-6 cells, insulin promoter-eGFP reporter, imaging; reporter expression induced with tamoxifen;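 active means inhibition above the mean plus 3 SD, with well images judged a real hit on visual review, cut at about 60% in these data, passing the limit was not always enough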
Active calls of the source: *; x = no result shown.

SMILES	Yeast life ext	RAM network inh	Insulin prom up	Yeast growth inh	INS promoter inh
Cc1nn(C(C)C(=O)NNC(=S)Nc2ccc(Cl)cc2)c(C)c1[N+](=O)[O-] (configuration not stated)	-12	-1	0	12	-13
N#Cc1c(N)n(CCNC(=O)c2ccc(Cl)cc2)c2nc3ccccc3nc12	-20	1	0.25	-8	23
Cc1ccc2c(n1)CC(C)(C)C/C2=N\O	x	1	x	-3	90*
CCNC(=S)N/N=C/c1cccc(/C=N/NC(=S)NCC)c1	x	10.0*	-0.89	x	x
CC(C)Nc1nc(NC(C)C)nc(N(C)C#N)n1	-1	0	1.5	-35	77*
CCCCN=C1CC(C)(C)CC(=O)/C1=C(/O)CCC	x	x	0	x	x
N#CC1CCCc2c1[nH]c1ccc([N+](=O)[O-])cc21 (configuration not stated)	x	x	-0.02	x	x
COc1ccc(OCCn2c(C)c(/C=N/n3cnnc3)c3ccccc32)cc1	-5	10.0*	1.1	-25	14
Cc1nnc(SCC(=O)Nc2ccc3c(c2)OCO3)o1	-4	-1	-0.16	-60	-23
CN(C)C(=O)c1sccc1Oc1ccc(F)cc1[N+](=O)[O-]	x	1	-0.78	x	25
Cc1cc2nc(-c3ccc(SCC(=O)Nc4ccc(S(=O)(=O)NC5CC5)cc4)nc3)[nH]c2cc1C	4	9.3*	-0.36	-27	24
c1ccc(-c2nc3c(ccc4ccccc43)[nH]2)nc1	x	0	x	72*	38
COc1ccc(-c2cn[nH]c2N)c(OC)c1	-13	1	-1.3	-70	84*
Cn1ncc([N+](=O)[O-])c1C(=O)N/N=C/c1cccc([N+](=O)[O-])c1	x	0	0.69	x	x
CCN(CC)S(=O)(=O)c1cc(C(=O)Oc2cccc(-c3cnc4ccccc4n3)c2)ccc1OC	-2	4	0.5	-24	x
Cc1[nH]nc2c1/C(=N\O)CC(C)(C)C2	-15	1	0.99	-1	x
O=C1c2cccc3cccc(c23)C(=O)N1c1cccnc1	-31	-1	1	49*	x
O=C(Nc1ccc(CN2CCCCC2)cc1)Nc1ccc(Br)cc1Cl	x	2	-0.62	x	46
Cc1[nH]c2ccccc2c1C(=O)COC(=O)c1ccc2c(=O)n3c(nc2c1)CCC3	x	9.1*	0.41	x	x
CCC(=O)Nc1nc(C)c(Oc2ccccc2)c(=O)[nH]1	-7	-1	-0.33	-28	18
O=C(Nc1ccc([N+](=O)[O-])cn1)C1CC2CCC1C2 (configuration not stated)	5	1	0.13	-18	69*
COc1cccc(OC)c1CN1CCCC(C(=O)c2ccccc2SC)C1 (configuration not stated)	x	1	x	x	25
Cc1ccc(C(=O)NC(=S)Nc2cccc(NC(=O)c3ccccc3)c2)cc1[N+](=O)[O-]	-3	10*	-0.34	-9	0
COc1cc(-n2c(N)c(C(=O)NCc3ccco3)c3nc4ccccc4nc32)cc(OC)c1OC	4	11*	-1.3	-27	-29
CSc1ccc(C(=S)N2CCN(Cc3ccccc3)CC2)cc1	31*	0	0.36	-68	71
SMILES	Yeast life ext	RAM network inh	Insulin prom up	Yeast growth inh	INS promoter inh
O=C(Nc1ccon1)c1cccc(S(=O)(=O)N2CCCCC2)c1	x	4	3.5*	x	x
CCCCC(CC)C(=O)Nc1ccccc1C(=O)NC(C)C (configuration not stated)	-11	3	0.05	-30	-30
CN(C)S(=O)(=O)N1CCN(c2ccc([N+](=O)[O-])c(NC3CC3)c2)CC1	x	8.6*	0.64	x	x
CCN(CC)c1ccc(/C=C(\C#N)C(=O)c2ccc(Br)cc2)cc1	-1	9.2*	x	-32	x
CCOC(=O)N1CCC(NC(=O)c2cc3sccc3n2CC)CC1	-2	2	-0.46	6	x
COc1cccc(/C=N/N2CCN(C)CC2)c1	6	0	x	-25	73*
Cc1cc2nc(-c3ccc(SCC(=O)NC(C)C)nc3)[nH]c2cc1C	x	0	0.33	x	43
Cc1[nH]n(-c2ccc([N+](=O)[O-])cc2)c(=O)c1N=Nc1nc2ccccc2s1	x	x	x	x	-275
Nc1cccc2c1C(=O)N(C(=O)c1ccc(Cl)c(S(=O)(=O)N3CCCCCC3)c1)C2=O	75*	-1	1.7	-48	-13
COc1cccc(CNc2ccccc2O)c1OCc1ccccc1F	x	2	-0.21	x	x
CC(C)N=C1CC(C)(C)CC(=O)/C1=C(/O)CCCN1C(=O)c2ccccc2C1=O	x	0	0.41	x	x
O=S(=O)(c1cccs1)N1CN(Cc2cccs2)c2nc3ccccc3nc21	2	8.6*	-1.6	-29	0
CNc1ccc(/C=C(\CCC(=O)O)c2nc3ccccc3s2)cc1[N+](=O)[O-]	-1	11*	-0.26	-41	-38
Cc1cc(NC(=O)CSc2ccc(-c3nc4cc(C)c(C)cc4[nH]3)cn2)no1	-16	10*	-0.9	-44	21
Cc1ccc(/C=C2\SC(=S)N(CC(=O)Nc3ncc(Cc4ccccc4Cl)s3)C2=O)cc1	-22	5	-1.1	-37	-28
O=C(COc1ccccc1)N1CCN=C1c1ccccc1	-7	0	3.1*	-21	-43
CN(Cc1ccccc1)C(=O)c1ccc([N+](=O)[O-])o1	25	-1	x	11	x
OCCC1CN(Cc2cnc(-c3cccc4ccccc34)nc2)CCN1C1CCCCC1 (configuration not stated)	x	1	x	x	x
Cc1nc2c(Br)c3nc(C(F)(F)F)[nH]c3c(Br)c2[nH]1	-11	0	-0.28	-22	0
C=CCNC(=O)c1c2c(nc3ccccc13)-c1ccccc1CC2	-13	0	4.5*	9	-18
CCc1nnc(SCC(=O)Nc2ccc3c(c2)OCO3)o1	-12	0	-0.76	-28	68*
CCOc1ccccc1-c1nc(-c2ccc(NC(=O)c3ccc(Br)o3)cc2)no1	-20	2	x	-56	-50
O=C(NCCCCc1ccccc1)C1CC(c2ccc(C(F)(F)F)cc2)=NO1 (configuration not stated)	x	x	0.39	x	x
COc1ccc(/C(N)=N/OC(=O)CCCc2ccccc2)cc1OC	0	-1	-0.24	-21	-17
CCOc1ccc(CCNC(=O)c2cc3sccc3n2CC)cc1OCC	2	9.0*	1.6	-25	-14
SMILES	Yeast life ext	RAM network inh	Insulin prom up	Yeast growth inh	INS promoter inh
COc1ccc(-c2cc(=O)c3cc(OC)ccc3o2)cc1	x	0	0.73	x	x
Cc1cccc(NC(=O)c2ccccc2NC(=O)CCC(=O)O)c1	-5	0	-0.24	-9	79*
CCCCN1CCc2c1nc1ccc(Br)cc1c2N	-1	0	x	-8	87*
COc1ccc(C(=O)NCc2cc(C)nc3ccccc23)cc1OC	x	0	-0.09	x	100*
Cc1nn(CC(=O)Nc2cccnc2)c(C)c1[N+](=O)[O-]	x	-1	0.66	x	x
COc1ccc(-n2c3c(cc(C(=O)NCc4ccco4)c2=O)C(=O)CC(C)(C)C3)cc1	x	4	-0.54	x	x
CCN(CC)C(=O)c1ccc(NS(=O)(=O)c2ccccc2)cc1	-5	3	-0.13	-29	100*
Cc1ccc(C)c(N(CC(=O)NC2CCCC2)C(=O)c2oc(C(C)(C)C)cc2C)c1	-4	9.5*	-0.62	-38	39
